How the values were obtained:
Mus musculus [1] = assay: […] anticancer activity against B6D2F-1 mice bearing P388 leukemia measured by the average weight change(g) after day 11 at an intravenous dose of 16(mg/kg).; assay type: functional
Procedure, shortened: (§1)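 Male B6D2F1 mice (8 weeks old, 20–25 g) were implanted iv on day 0 with P388/0 ascites cells (0.2 mL; ascites:saline 1.10), which grew in the liver. Drug was given iv via the tail vein, Q2Dx5, on days 1, 3, 5, 7 and 9. Groups had 4–5 mice. Day 1 value is mean body weight; later days are weight change.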

Mus musculus [2] = assay: […] anticancer activity against B6D2F-1 mice bearing P388 leukemia measured by the increase in lifespan at an intravenous dose of 30(mg/kg).; assay type: functional
Procedure, shortened: (§2)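 Male B6D2F1 mice, 8 weeks old, 20–25 g. P388/0 ascites cells (0.2 mL, ascites:saline 1.10) were implanted iv on day 0, and the tumor grew in the liver. Drug was given iv by tail vein on days 1, 3, 5, 7 and 9 (Q2Dx5), with 4–5 mice per group. Survival time was scored as 8 a.m. (0.0), 1 p.m. (0.25) or 5 p.m. (0.5) deaths. %ILS was averaged against untreated controls, and toxic deaths were counted.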

Mus musculus [3] = assay: […] anticancer activity against B6D2F-1 mice bearing P388 leukemia measured by the average weight change(g) after day 7 at an intravenous dose of 30(mg/kg).; assay type: functional
Procedure, shortened: (§3)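 Male B6D2F1 mice (8 weeks old, 20–25 g) were implanted iv on day 0 with P388/0 ascites cells (0.2 mL; ascites:saline = 1.10). Tumor grew in the liver. Drug was given iv via the tail vein, Q2Dx5, on days 1, 3, 5, 7 and 9. Body weight was recorded on days 1, 7, 9 and 11 and reported as the average change (g).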

Mus musculus [4] = assay: […] anticancer activity against B6D2F-1 mice bearing P388 leukemia measured by the average body weight(g) after day 1 at an intravenous dose of 30(mg/kg).
Mus musculus [5] = assay: […] anticancer activity against B6D2F-1 mice bearing P388 leukemia measured by the average weight change(g) after day 9 at an intravenous dose of 22(mg/kg).; assay type: functional; procedure, shortened: as §3
Mus musculus [6] = assay: […] anticancer activity against B6D2F-1 mice bearing P388 leukemia measured by the average body weight(g) after day 1 at an intravenous dose of 16(mg/kg).
HL-60 [7] = assay: In vitro inhibition of human leukemic HL-60 cell growth in culture; assay type: functional, cell-based
Procedure, shortened: (§4)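 HL-60 cells were seeded at 5×10^4 cells/mL in RPMI 1640 with 10% heat-inactivated FBS, penicillin and streptomycin, at 37 °C in 5% CO2. Cells were exposed for 72 h to six or seven drug concentrations, run in duplicate. Viability was read by XTT-tetrazolium microculture absorbance, and IC50 was derived from median-effect plot analysis.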

Mus musculus [8] = assay: […] anticancer activity against B6D2F-1 mice bearing P388 leukemia measured by the average weight change(g) after day 11 at an intravenous dose of 30(mg/kg).; assay type: functional; procedure, shortened: as §1
Mus musculus [9] = assay: […] anticancer activity against B6D2F-1 mice bearing P388 leukemia measured by the average weight change(g) after day 7 at an intravenous dose of 22(mg/kg).; assay type: functional; procedure, shortened: as §1
Mus musculus [10] = assay: […] anticancer activity against B6D2F-1 mice bearing P388 leukemia measured by the average weight change(g) after day 9 at an intravenous dose of 30(mg/kg).; assay type: functional; procedure, shortened: as §3
Mus musculus [11] = assay: […] anticancer activity against B6D2F-1 mice bearing P388 leukemia measured by the average weight change(g) after day 7 at an intravenous dose of 16(mg/kg).; assay type: functional; procedure, shortened: as §1
Mus musculus [12] = assay: […] anticancer activity against B6D2F-1 mice bearing P388 leukemia measured by the average survival time(days) at an intravenous dose of 16(mg/kg)..; assay type: functional; procedure, shortened: as §2
Mus musculus [13] = assay: […] anticancer activity against B6D2F-1 mice bearing P388 leukemia measured by the average body weight(g) after day 1 at an intravenous dose of 22(mg/kg).
Mus musculus [14] = assay: […] anticancer activity against B6D2F-1 mice bearing P388 leukemia measured by the increase in lifespan at an intravenous dose of 16(mg/kg)..; assay type: functional; procedure, shortened: as §2
Mus musculus [15] = assay: […] anticancer activity against B6D2F-1 mice bearing P388 leukemia measured by the Average survival time(days) at an intravenous dose of 22(mg/kg).; assay type: functional; procedure, shortened: as §2
Mus musculus [16] = assay: […] anticancer activity against 5 B6D2F-1 mice bearing P388 leukemia measured by the toxicity death at an intravenous dose of 16(mg/kg)..; assay type: organism-based; conditions: in vivo; procedure, shortened: as §2
Mus musculus [17] = assay: […] anticancer activity against 5 B6D2F-1 mice bearing P388 leukemia measured by the toxicity death at an intravenous dose of 22(mg/kg).; assay type: organism-based; conditions: in vivo; procedure, shortened: as §2
Mus musculus [18] = assay: […] anticancer activity against B6D2F-1 mice bearing P388 leukemia measured by the average weight change(g) after day 11 at an intravenous dose of 22(mg/kg).; assay type: functional; procedure, shortened: as §1
Mus musculus [19] = assay: […] anticancer activity against B6D2F-1 mice bearing P388 leukemia measured by the Average survival time(days) at an intravenous dose of 30(mg/kg).; assay type: functional; procedure, shortened: as §2
Mus musculus [20] = assay: […] anticancer activity against B6D2F-1 mice bearing P388 leukemia measured by the average weight change(g) after day 9 at an intravenous dose of 16(mg/kg).; assay type: functional; procedure, shortened: as §3
Mus musculus [21] = assay: […] anticancer activity against B6D2F-1 mice bearing P388 leukemia measured by the increase in lifespan at an intravenous dose of 22(mg/kg).; assay type: functional; procedure, shortened: as §2
Mus musculus [22] = assay: […] anticancer activity against 4 B6D2F-1 mice bearing P388 leukemia measured by the toxicity death at an intravenous dose of 30(mg/kg).; assay type: organism-based; conditions: in vivo; procedure, shortened: as §2
HL-60 [23] = assay: In vitro growth inhibition against human leukemia HL-60 cell line; assay type: functional, cell-based; procedure, shortened: as §4
Mus musculus [24] = assay: […] anticancer activity against B6D2F-1 mice bearing P388 leukemia measured by the average weight change(g) after day 11 at an intravenous dose of 8(mg/kg).; assay type: functional; procedure, shortened: as §1
Mus musculus [25] = assay: […] anticancer activity against B6D2F-1 mice bearing P388 leukemia measured by the average weight change(g) after day 7 at an intravenous dose of 12(mg/kg).; assay type: functional; procedure, shortened: as §1
Mus musculus [26] = assay: […] anticancer activity against B6D2F-1 mice bearing P388 leukemia measured by the average weight change(g) after day 7 at an intravenous dose of 18(mg/kg).; assay type: functional; procedure, shortened: as §1
Mus musculus [27] = assay: […] anticancer activity against B6D2F-1 mice bearing P388 leukemia measured by the average body weight(g) after day 1 at an intravenous dose of 18(mg/kg).
Mus musculus [28] = assay: […] anticancer activity against B6D2F-1 mice bearing P388 leukemia measured by the increase in lifespan(%) at an intravenous dose of 18(mg/kg).; assay type: functional; procedure, shortened: as §2
Mus musculus [29] = assay: […] anticancer activity against B6D2F-1 mice bearing P388 leukemia measured by the average weight change(g) after day 11 at an intravenous dose of 12(mg/kg).; assay type: functional; procedure, shortened: as §1
Mus musculus [30] = assay: […] anticancer activity against B6D2F-1 mice bearing P388 leukemia measured by the average weight change(g) after day 9 at an intravenous dose of 8(mg/kg).; assay type: functional; procedure, shortened: as §3
Mus musculus [31] = assay: […] anticancer activity against B6D2F-1 mice bearing P388 leukemia measured by the average weight change(g) after day 9 at an intravenous dose of 12(mg/kg).; assay type: functional; procedure, shortened: as §3
Mus musculus [32] = assay: […] anticancer activity against B6D2F-1 mice bearing P388 leukemia measured by the increase in lifespan(%) at an intravenous dose of 12(mg/kg).; assay type: functional; procedure, shortened: as §2
Mus musculus [33] = assay: […] anticancer activity against B6D2F-1 mice bearing P388 leukemia measured by the Average survival time(day+/-SD) at an intravenous dose of 18(mg/kg).; assay type: functional; procedure, shortened: as §2
Mus musculus [34] = assay: […] anticancer activity against B6D2F-1 mice bearing P388 leukemia measured by the Average survival time(day+/-SD) at an intravenous dose of 12(mg/kg).; assay type: functional; procedure, shortened: as §2
Mus musculus [35] = assay: […] anticancer activity against B6D2F-1 mice bearing P388 leukemia measured by the average body weight(g) after day 1 at an intravenous dose of 12(mg/kg).
Mus musculus [36] = assay: […] anticancer activity against B6D2F-1 mice bearing P388 leukemia measured by the average weight change(g) after day 7 at an intravenous dose of 8(mg/kg).; assay type: functional; procedure, shortened: as §3
Mus musculus [37] = assay: […] anticancer activity against B6D2F-1 mice bearing P388 leukemia measured by the average body weight(g) after day 1 at an intravenous dose of 8(mg/kg).
Mus musculus [38] = assay: […] anticancer activity against B6D2F-1 mice bearing P388 leukemia measured by the increase in lifespan(%) at an intravenous dose of 8(mg/kg)..; assay type: functional; procedure, shortened: as §2
Mus musculus [39] = assay: […] anticancer activity against B6D2F-1 mice bearing P388 leukemia measured by the average survival time(day+/-SD) at an intravenous dose of 8(mg/kg)..; assay type: functional; procedure, shortened: as §2

Question: Which results are given for `Nc1cc(CO)cc(Nc2c3ccccc3nc3ccccc23)c1`?
Answer: Average weight change (Mus musculus [1]): -2.1 g; Increase in life-span (Mus musculus [2]): 240%; Average weight change (Mus musculus [3]): 0.2 g; Body weight (Mus musculus [4]): 22.6 g; Average weight change (Mus musculus [5]): -1.5 g; Body weight (Mus musculus [6]): 23.3 g; IC50 (HL-60 [7]): 27 nM; Average weight change (Mus musculus [8]): -0.2 g; Average weight change (Mus musculus [9]): -1.3 g; Average weight change (Mus musculus [10]): -0.1 g; Average weight change (Mus musculus [11]): 0.8 g; Average survival (Mus musculus [12]): 14.9 days; Body weight (Mus musculus [13]): 23.8 g; Increase in life-span (Mus musculus [14]): 133%; Average survival (Mus musculus [15]): 21.1 days; Toxicity related death (Mus musculus [16]): 0; Toxicity related death (Mus musculus [17]): 0; Average weight change (Mus musculus [18]): -2.8 g; Average survival (Mus musculus [19]): 21.8 days; Average weight change (Mus musculus [20]): -0.5 g; Increase in life-span (Mus musculus [21]): 230%; Toxicity related death (Mus musculus [22]): 0

Question: How did the IC50 (HL-60 [23]) turn out when `CCOC(=O)Nc1cc(CO)cc(Nc2c3cccc(C)c3nc3c(C(=O)NCCN(C)C)cccc23)c1` was run?
Answer: 2.3 nM

Question: Which Average weight change (Mus musculus [24]) does the source give for `COc1cc(NS(C)(=O)=O)ccc1Nc1c2ccccc2nc2ccccc12` [AMSACRINE] here?
Answer: -3.8 g

Question: What about the Average weight change (Mus musculus [25]) of the same compound?
Answer: -0.7 g

Question: What about the Average weight change (Mus musculus [26]) of the same compound?
Answer: -4.3 g

Question: And the Body weight (Mus musculus [27])?
Answer: 24.5 g

Question: And the Increase in life-span (Mus musculus [28])?
Answer: 19%

Question: What about the Average weight change (Mus musculus [29]) of the same compound?
Answer: -3.2 g

Question: What about the Average weight change (Mus musculus [30]) of the same compound?
Answer: -2.1 g

Question: What about the Average weight change (Mus musculus [31]) of the same compound?
Answer: -1.4 g

Question: What about the Increase in life-span (Mus musculus [32]) of the same compound?
Answer: 120%

Question: And the Average survival (Mus musculus [33])?
Answer: 7.6 days

Question: What about the Average survival (Mus musculus [34]) of the same compound?
Answer: 14.1 days

Question: And the Body weight (Mus musculus [35])?
Answer: 22.7 g

Question: What about the Average weight change (Mus musculus [36]) of the same compound?
Answer: 0.1 g

Question: What about the Body weight (Mus musculus [37]) of the same compound?
Answer: 22.8 g

Question: And the Increase in life-span (Mus musculus [38])?
Answer: 91%

Question: And the Average survival (Mus musculus [39])?
Answer: 12.2 days
